Publication PMC8475556 (Oncoimmunology, 2021)
Like-named read-outs stand apart in the source and are kept apart here. *1 amine or outer side, *2 acyl side, *3 side chain or, on linkers, in order; H or OH if unused. Where a SMILES comes first, the peptide text is derived from it. Bridges are numbered along the chain shown (N, C = ends). Roman numbers before positions name the chains, in order. [ ]: non-standard residue; d: D form. Hexamethylenediamine = C(CCCN[*:2])CCN[*:1]; Dip = N[C@H](C(=O)O)C(c1ccccc1)c1ccccc1; Chg = N[C@H](C(=O)O)C1CCCCC1; NMeA = CN[C@@H](C)C(=O)O

What was measured:
[1] = system: pERK; assay: pERK phosphoflow in live primary CLL cells after 24 h treatment; assay type: cell-based, human; conditions: for IC50: Homo sapiens, CLL cell, read-out: IC50 for decrease in pERK (dMFI)
[2] = system: pS6; assay: pS6 phosphoflow in live primary CLL cells after 24 h treatment; assay type: cell-based, human; conditions: for IC50: Homo sapiens, CLL cell, read-out: IC50 for decrease in pS6 (dMFI)
[3] = system: TRAF1; assay type: cell-based, human; conditions: 24 h; for IC50: Homo sapiens, Raji, read-out: IC50 for reducing TRAF1; for effect on TRAF1 levels: RAJI cells, 0.1 nM-10 μM
How it was run: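 shCTL RAJI cells were seeded at 2 × 10^5 per well in RPMI 1640 with 10% FCS, 2-ME, glutamine, pen/strep and non-essential amino acids. Test compound was added at 0.1 nM–10 μM (0.1% DMSO final) for 24 h. Staining: Fc block, viability dye, Foxp3-buffer fixation/permeabilisation, rat anti-TRAF1 (clone 1F3) with goat anti-rat PE secondary. TRAF1 dMFI = MFI minus FMO background.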

[4] = system: pNF-κB p65; assay: pNF-κB p65 phosphoflow in live primary CLL cells after 24 h treatment; assay type: cell-based, human; conditions: for IC50: Homo sapiens, CLL cell, read-out: IC50 for decrease in pNF-κB p65 (dMFI)
[5] = system: Mcl-1; assay: Mcl-1 by flow cytometry in live primary CLL cells after 24 h treatment; assay type: cell-based, human; conditions: for IC50: Homo sapiens, CLL cell, read-out: IC50 for lowering Mcl-1 (Mcl-1 dMFI)
How it was run: (§1)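 Primary CLL cells were thawed and resuspended at 8 × 10^6 cells/mL in high-glucose complete medium (2.5 g/L total glucose). They were plated at 2 × 10^6 per well on confluent OP9 stroma, rested overnight, then treated 24 h with test compound at 0.1% DMSO final. Staining: Fc block, viability dye, CD19/CD5, Foxp3-buffer fix/perm, then intracellular Bcl-2 BV421 or Mcl-1 AF647. Live CD5+CD19+ gate; dMFI = MFI minus FMO; n = 6 donors, 2 experiments pooled.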

[6] = system: primary CLL cells; assay: Cell death; assay type: cell-based, human; conditions: for IC50: Homo sapiens, CLL cell, read-out: IC50 for cell death; for primary CLL cells died: cleaved caspase-3
[7] = system: Bcl-2; assay: Bcl-2 by flow cytometry in live primary CLL cells after 24 h treatment; assay type: cell-based, human; conditions: for IC50: Homo sapiens, CLL cell, read-out: IC50 for lowering Bcl-2 (Bcl-2 dMFI)
How it was run: as §1

[8] = system: TRAF1; assay: TRAF1 by flow cytometry in live primary CLL cells on OP9 after 24 h treatment; assay type: cell-based, human; conditions: for effect on TRAF1 expression: primary CLL cells, 24 h
[9] = system: TRAF1 in the CD40 signaling complex; assay type: cell-based, human; conditions: BV6 5 μM
How it was run: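 shCTL or shPKN1 RAJI cells (6 × 10^6) received cycloheximide 3 μg/ml for the indicated times, ± BV6 5 μM, and were lysed in 1% NP-40 with protease/phosphatase inhibitors. For IP1, Protein G magnetic beads were loaded with 0.5 μg anti-CD40 (10 min, RT), then incubated with lysate overnight at 4°C. Unbound material was re-precipitated with 0.5 μg anti-TRAF1 (IP2). Both IPs and lysates were western blotted for TRAF1.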

[10] = system: pERK; assay: pERK by flow cytometry in RAJI cells after 24 h inhibitor treatment; assay type: cell-based, human
[11] = biological target: PRK1(h) (Homo sapiens, UniProt Q16512); assay: Dose titration of selected inhibitors against PKN1 kinase activity in vitro; assay type: biochemical
PRK1(h), sequence (Q16512 whole entry): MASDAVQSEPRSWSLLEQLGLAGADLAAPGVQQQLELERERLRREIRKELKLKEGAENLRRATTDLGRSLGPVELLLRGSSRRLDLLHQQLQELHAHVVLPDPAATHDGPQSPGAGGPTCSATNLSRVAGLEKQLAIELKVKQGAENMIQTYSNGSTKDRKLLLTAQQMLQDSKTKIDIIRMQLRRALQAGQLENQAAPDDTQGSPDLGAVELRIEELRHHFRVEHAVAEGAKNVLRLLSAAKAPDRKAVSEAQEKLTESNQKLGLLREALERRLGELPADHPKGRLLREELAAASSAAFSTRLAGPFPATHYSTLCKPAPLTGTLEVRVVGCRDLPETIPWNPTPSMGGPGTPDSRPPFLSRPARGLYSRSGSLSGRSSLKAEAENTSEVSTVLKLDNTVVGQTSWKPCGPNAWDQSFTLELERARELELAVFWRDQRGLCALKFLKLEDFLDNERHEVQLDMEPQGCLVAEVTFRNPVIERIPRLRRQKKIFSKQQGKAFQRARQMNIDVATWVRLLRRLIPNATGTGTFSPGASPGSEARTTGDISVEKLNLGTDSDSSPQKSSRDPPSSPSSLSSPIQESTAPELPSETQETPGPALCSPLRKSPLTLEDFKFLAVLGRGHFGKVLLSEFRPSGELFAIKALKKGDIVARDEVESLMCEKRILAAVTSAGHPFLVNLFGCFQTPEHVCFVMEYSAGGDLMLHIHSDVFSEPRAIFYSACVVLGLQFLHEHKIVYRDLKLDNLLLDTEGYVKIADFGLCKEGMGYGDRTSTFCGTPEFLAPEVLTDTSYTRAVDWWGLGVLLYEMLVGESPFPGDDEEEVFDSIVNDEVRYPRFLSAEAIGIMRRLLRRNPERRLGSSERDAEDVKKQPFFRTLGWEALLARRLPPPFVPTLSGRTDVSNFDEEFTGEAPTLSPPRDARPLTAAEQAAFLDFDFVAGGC

In the case of `CC(C)c1cc(CNc2nc(Nc3cc(C4CC4)[nH]n3)cc(N3CCN(C)CC3)n2)on1` [XL-228], the IC50 [1] is reported as 2230 nM, the IC50 [2] is reported as 1440 nM and the IC50 [3] is reported as 2300 nM. For the same compound, the IC50 [4] was 2470 nM, the IC50 [5] was 2540 nM and the cells survived treatment ([6]; primary CLL cells, suboptimal concentration 4 μM) was 20–50%. For the same compound, the IC50 [7] was 3520 nM.

`Cn1ncc(Cl)c1-c1cc(C(=O)N[C@H](CN)Cc2ccc(F)c(F)c2)oc1Cl` [uprosertib, Uprosertib] showed an IC50 [3] of 4900 nM.

For `CC(C)NC[C@@H](C(=O)N1CCN(c2ncnc3c2[C@H](C)C[C@H]3O)CC1)c1ccc(Cl)cc1` [ipatasertib, Ipatasertib], the IC50 [3] was greater than 10000 nM.

With `Clc1ccc(C2(c3ccc(-c4cn[nH]c4)cc3)CCNCC2)cc1` [AT7867] the “effect on pERK” value ([1]; primary CLL cells) was “slightly reduced”, the “effect on pS6” value ([2]; primary CLL cells) was “slightly reduced” and the “effect on levels of pNF-κB” value ([4]; primary CLL cells) was “did not affect”. The “effect on TRAF1 expression” value [8] was “no effect”, the “effect on Mcl-1 expression” value ([5]; primary CLL cells) was “did not affect” and the “effect on cell death” value ([6]; primary CLL cells, 24 h) was “no effect”. The “effect on Bcl-2 expression” value ([7]; primary CLL cells) was “did not affect”.

In the case of `CCCCNc1ncc2c(-c3ccc(CN4CCN(C)CC4)cc3)cn([C@H]3CC[C@H](O)CC3)c2n1` [UNC-2025], the “effect on TRAF1 levels” value [3] is reported as “increased rather than decreased”.

With `C[C@@H]1CCN(C(=O)CC#N)C[C@@H]1N(C)c1ncnc2[nH]ccc12` [tofacitinib] the “effect on TRAF1 levels” value [3] was “minimal effects”.

In the case of `CC1(COc2ccc3c(c2)ncn3-c2ccc3cccc(N4CCC(N)CC4)c3n2)COC1` [crenolanib, Crenolanib], the “effect on TRAF1 levels” value [3] is reported as “increased rather than decreased”.

With `CN[C@@H](C)C(=O)N[C@H](C(=O)N1CCC[C@H]1C(=O)N[C@H](C(=O)NCCCCCCNC(=O)[C@@H](NC(=O)[C@@H]1CCCN1C(=O)[C@@H](NC(=O)[C@H](C)NC)C1CCCCC1)C(c1ccccc1)c1ccccc1)C(c1ccccc1)c1ccccc1)C1CCCCC1` [BV6] (I: H-[NMeA][Chg]P[Dip] / II: H-[NMeA][Chg]P[Dip]; linker I:C-II:C via Hexamethylenediamine) the “cytosolic pool of TRAF1 (IP2)” value ([9]; RAJI cells, cycloheximide) was “not sensitive”, the “CD40 associated TRAF1 protein” value ([9]; shCTL RAJI cells (presence of PKN1), cycloheximide 6 h) was “rescued” and the “CD40 associated TRAF1 protein” value ([9]; shPKN1 RAJI cells (absence of PKN1), cycloheximide) was “partially rescued”.

With `CC1(C)CCC(CN2CCN(c3ccc(C(=O)NS(=O)(=O)c4ccc(NCC5CCOCC5)c([N+](=O)[O-])c4)c(Oc4cnc5[nH]ccc5c4)c3)CC2)=C(c2ccc(Cl)cc2)C1` [venetoclax] the “patients whose CLL cells were enriched for TRAF1hi cells after treatment” value ([8]; dose that resulted in approximately 50% death) was 4 of 6, the “effect on TRAF1 expression” value [8] was “lack of effect” and the IC50 ([6]; 24 h) was 9.91 nM. The “primary CLL cells died” value ([6]; suboptimal 1 nM alone, 24 h) was less than 15% and the “decrease of IC50 for cell death compared to treatment alone” value ([6]; venetoclax with 10 nM OTSSP167 versus venetoclax alone) was 5.8 fold.

In the case of `CC(=O)c1cnc2ccc(-c3cc(Cl)c(O)c(Cl)c3)nc2c1N[C@H]1CC[C@H](CN(C)C)CC1` [OTSSP167], the IC50 [1] is reported as 1040 nM, the IC50 [2] is reported as 310 nM and the IC50 [3] is reported as 18 nM. The IC50 [4] was 320 nM, the pERK levels [10] was “decreased only at the highest levels” and the IC50 [5] was 25.7 nM. For the same compound, the IC50 ([6]; 24 h) was 45.9 nM, the “reduction of IC50 for cell death compared to treatment alone” value ([6]; OTSSP167 with 1 nM venetoclax versus OTSSP167 alone) was 1.9 fold and the cells survived treatment ([6]; primary CLL cells, suboptimal concentration 50 nM) was 20–50%. For the same compound, the “primary CLL cells died” value ([6]; suboptimal 10 nM alone, 24 h) was less than 15%, the IC50 [11] was 11 nM and the IC50 [7] was 49.8 nM.
